Data as given in ChEMBL document CHEMBL1151198, “A new antimalarial quassinoid from Simaba orinocensis” (J Nat Prod, 2004).
In brackets after ≈: the same amount, converted by molar mass. Activity calls are given as the source filed them. The calls are words filed in the database; no cut-off is given here.

Assays:
RAW264.7 [1] = test: Inhibition of iNOS production in LPS-activated mouse RAW264.7 cells after 20 hrs; format: functional, cell-based; conditions: RAW264.7, 20 h
Outline: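 iNOS assay in RAW 264.7 cells, with L-NMMA, APDC and dexamethasone as reference inhibitors. IC50 in µg/mL, mean ± SEM of three determinations.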

RAW264.7 [2] = test: Cytotoxicity against mouse RAW264.7 cells after 2 days by MTT assay; format: cell-based; conditions: RAW264.7, 48 h
Outline: (§1)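 MTT viability assay, run on CHO-ICAM-1 cells and, separately, on RAW 264.7 cells. IC50 in µg/mL, mean ± SEM of three determinations.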

[3] = Specific index, ratio of IC50 for mouse RAW264.7 to IC50 for iNOS production in mouse RAW264.7
Outline: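 Index calculated as the MTT IC50 in RAW 264.7 cells divided by the iNOS IC50 in the same cells.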

[4] = Selectivity index, ratio of IC50 for african green monkey (Cercopithecus aethiops) Vero cells to IC50 for chloroquine-resistant Plasmodium falciparum W2; format: toxicity, cell-based; conditions: read-out: Ratio IC50
[5] = Selectivity index, ratio of IC50 for african green monkey (Cercopithecus aethiops) Vero cells to IC50 for chloroquine-sensitive Plasmodium falciparum D6; format: toxicity, cell-based; conditions: read-out: Ratio IC50
Leishmania donovani = test: Antileishmanial activity against Leishmania donovani promastigotes after 48 hrs by alamar blue assay; format: functional, organism-based
HeLa [6] = test: Inhibition of protein synthesis in human HeLa cells at 2 uM by [35S]methionine metabolic labeling study; format: functional
CHO = test: Cytotoxicity against CHO cells transfected with ICAM1 by MTT assay; format: cell-based; conditions: Cricetulus griseus; outline: as §1
KB = test: Cytotoxicity against human KB cells after 48 hrs by neutral red staining; format: functional, cell-based
Outline: (§2)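 Human tumour lines: SK-MEL (malignant melanoma), KB (epidermal carcinoma), BT-549 (ductal carcinoma) and SK-OV-3 (ovary carcinoma). Compounds tested up to a maximum of 10 µg/mL, with doxorubicin as reference. IC50 given in µg/mL as mean ± SEM of three determinations.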

[7] = Inhibition of protein biosynthesis in mouse Krebs cells assessed as renilla luciferase activity at 0.4 uM after 1 hr by translation assay relative to control; format: functional
Outline: (§3)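 In vitro Krebs cell-extract translation system with firefly and Renilla luciferase read-outs, reported as average relative luciferase values. Compounds were tested at fixed concentrations (0.4–10 µM). DMSO (0.5%) served as vehicle control.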

SK-MEL = test: Cytotoxicity against human SK-MEL cells after 48 hrs by neutral red staining; format: functional, cell-based; outline: as §2
BT-549 = test: Cytotoxicity against human BT549 cells after 48 hrs by neutral red staining; format: functional, cell-based; conditions: BT-549, 48 h; outline: as §2
HeLa [8] = test: Inhibition of translation in human HeLa cells at 2 uM by 35S-methionine metabolic labeling study; format: functional, cell-based
[9] = Inhibition of protein biosynthesis in mouse Krebs cells assessed as firefly luciferase activity at 0.4 uM after 1 hr by translation assay relative to control; format: functional; outline: as §3
[10] = Inhibition of protein biosynthesis in mouse Krebs cells assessed as renilla luciferase activity at 2 uM after 1 hr by translation assay relative to control; format: functional
Outline: (§4)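 In vitro Krebs cell translation system read by firefly and renilla luciferase. Compounds at 10 or 2 µM; anisomycin 10 µM as reference and 0.5% DMSO as vehicle control. Values are average luciferase activity relative to control.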

[11] = Specific index, ratio of IC50 for human HL60 cells to MIC for LFA1/ICAM1; format: functional, HL-60
Outline: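 Index calculated as XTT-assay IC50 (µg/mL) divided by the MIC from the LFA-1/ICAM-1-mediated aggregation primary screen (µg/mL). XTT IC50 values are given as mean ± SEM of three determinations.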

[12] = target: Intercellular adhesion molecule (ICAM-1), Integrin alpha-L/beta-2 (Homo sapiens, UniProt P05107+P05362+P20701); test: Inhibition of LFA1/ICAM1-mediated adhesion of HL60 cells to CHO-ICAM1 cells; format: cell-based, HL-60
Outline: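 Secondary LFA-1/ICAM-1-mediated adhesion assay using HL-60 cells and CHO-ICAM-1 cells, with cytochalasin B as standard. IC50 in µg/mL, mean ± SEM of three determinations.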

HeLa [13] = test: Inhibition of translation in human HeLa cells at 0.4 uM by 35S-methionine metabolic labeling study; format: functional, cell-based
HL-60 = test: Cytotoxicity against human HL60 cells by XTT assay; format: cell-based
Outline: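 XTT proliferation read-out combined with the primary assay for inhibitors of LFA-1/ICAM-1-mediated cell aggregation. IC50 in µg/mL, mean ± SEM of three determinations.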

Plasmodium falciparum [14] = test: Antimalarial activity against chloroquine-resistant Plasmodium falciparum W2 by LDH assay; format: functional, organism-based
[15] = target: Intercellular adhesion molecule (ICAM-1), Integrin alpha-L/beta-2 (Homo sapiens) (UniProt P20701+P05362+P05107); test: Inhibition of LFA1/ICAM1-mediated HL60 cell aggregation; format: cell-based; conditions: HL-60
Outline: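 Primary screen for LFA-1/ICAM-1-mediated cell aggregation run together with an XTT cell-proliferation read-out. Aggregation potency is reported as a minimum inhibitory concentration in µg/mL.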

SK-OV-3 = test: Cytotoxicity against human SKOV3 cells after 48 hrs by neutral red staining; format: functional, cell-based; conditions: SK-OV-3, 48 h; outline: as §2
[16] = Inhibition of protein biosynthesis in mouse Krebs cells assessed as firefly luciferase activity at 2 uM after 1 hr by translation assay relative to control; format: functional; outline: as §4
Plasmodium falciparum [17] = test: Antimalarial activity against chloroquine-sensitive Plasmodium falciparum D6 by LDH assay; format: functional, organism-based
Vero = test: Cytotoxicity against african green monkey kidney Vero cells; format: cell-based; conditions: Chlorocebus sabaeus
HeLa [18] = test: Inhibition of protein synthesis in human HeLa cells assessed as translation at 2 uM by [35S]methionine metabolic labeling study; format: functional; design: scale not given: the % may be the effect or the level left
HeLa [19] = test: Inhibition of translation in human HeLa cells at 10 uM by 35S-methionine metabolic labeling study; format: functional, cell-based
[20] = Inhibition of protein biosynthesis in mouse Krebs cells assessed as firefly luciferase activity at 10 uM after 1 hr by translation assay relative to control; format: functional; outline: as §4
[21] = Inhibition of protein biosynthesis in mouse Krebs cells assessed as renilla luciferase activity at 10 uM after 1 hr by translation assay relative to control; format: functional; outline: as §4

Intercellular adhesion molecule (ICAM-1), Integrin alpha-L/beta-2, sequence (P20701 whole entry): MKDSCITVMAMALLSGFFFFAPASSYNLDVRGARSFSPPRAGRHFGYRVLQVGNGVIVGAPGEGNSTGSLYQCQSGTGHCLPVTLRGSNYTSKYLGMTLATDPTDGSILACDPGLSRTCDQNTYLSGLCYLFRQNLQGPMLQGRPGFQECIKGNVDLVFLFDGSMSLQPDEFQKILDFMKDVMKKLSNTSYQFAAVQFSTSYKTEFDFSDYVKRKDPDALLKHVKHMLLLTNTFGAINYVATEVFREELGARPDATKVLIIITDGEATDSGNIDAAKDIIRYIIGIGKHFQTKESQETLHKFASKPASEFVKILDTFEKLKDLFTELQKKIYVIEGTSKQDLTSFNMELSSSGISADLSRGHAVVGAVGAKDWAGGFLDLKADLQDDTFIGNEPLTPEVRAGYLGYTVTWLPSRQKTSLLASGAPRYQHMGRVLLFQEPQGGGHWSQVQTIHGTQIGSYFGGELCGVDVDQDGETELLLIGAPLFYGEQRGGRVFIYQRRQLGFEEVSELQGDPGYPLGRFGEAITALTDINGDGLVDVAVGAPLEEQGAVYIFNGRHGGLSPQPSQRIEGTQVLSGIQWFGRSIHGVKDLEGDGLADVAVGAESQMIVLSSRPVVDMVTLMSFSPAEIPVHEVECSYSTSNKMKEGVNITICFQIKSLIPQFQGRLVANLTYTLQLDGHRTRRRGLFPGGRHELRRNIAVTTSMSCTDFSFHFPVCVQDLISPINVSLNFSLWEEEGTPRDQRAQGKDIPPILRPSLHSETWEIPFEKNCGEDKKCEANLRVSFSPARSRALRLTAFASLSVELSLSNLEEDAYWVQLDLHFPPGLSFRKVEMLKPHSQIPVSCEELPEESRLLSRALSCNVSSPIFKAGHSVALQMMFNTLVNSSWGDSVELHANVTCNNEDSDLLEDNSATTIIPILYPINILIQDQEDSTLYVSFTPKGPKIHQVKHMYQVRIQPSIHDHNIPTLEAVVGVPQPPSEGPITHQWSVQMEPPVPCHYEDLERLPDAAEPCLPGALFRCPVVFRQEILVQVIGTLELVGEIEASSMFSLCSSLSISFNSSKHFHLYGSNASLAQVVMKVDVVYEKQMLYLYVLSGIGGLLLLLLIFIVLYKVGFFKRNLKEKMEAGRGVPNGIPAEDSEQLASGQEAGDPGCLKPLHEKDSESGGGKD
Intercellular adhesion molecule (ICAM-1), Integrin alpha-L/beta-2, sequence (P05362 whole entry): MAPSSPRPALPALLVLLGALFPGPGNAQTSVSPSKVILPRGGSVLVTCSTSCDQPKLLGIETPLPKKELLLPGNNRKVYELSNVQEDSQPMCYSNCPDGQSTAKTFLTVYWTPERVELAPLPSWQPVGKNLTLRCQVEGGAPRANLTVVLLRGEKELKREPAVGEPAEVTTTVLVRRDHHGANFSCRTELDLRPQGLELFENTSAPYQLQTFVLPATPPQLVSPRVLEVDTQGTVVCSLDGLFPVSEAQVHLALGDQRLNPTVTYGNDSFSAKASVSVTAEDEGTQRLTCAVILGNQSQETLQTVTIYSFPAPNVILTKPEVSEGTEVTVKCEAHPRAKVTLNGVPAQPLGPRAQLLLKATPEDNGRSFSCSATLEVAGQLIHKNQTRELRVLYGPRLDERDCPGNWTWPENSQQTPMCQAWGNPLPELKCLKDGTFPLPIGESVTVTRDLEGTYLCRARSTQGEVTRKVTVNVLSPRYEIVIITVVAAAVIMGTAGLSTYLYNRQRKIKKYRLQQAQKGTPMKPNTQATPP
Intercellular adhesion molecule (ICAM-1), Integrin alpha-L/beta-2, sequence (P05107 whole entry): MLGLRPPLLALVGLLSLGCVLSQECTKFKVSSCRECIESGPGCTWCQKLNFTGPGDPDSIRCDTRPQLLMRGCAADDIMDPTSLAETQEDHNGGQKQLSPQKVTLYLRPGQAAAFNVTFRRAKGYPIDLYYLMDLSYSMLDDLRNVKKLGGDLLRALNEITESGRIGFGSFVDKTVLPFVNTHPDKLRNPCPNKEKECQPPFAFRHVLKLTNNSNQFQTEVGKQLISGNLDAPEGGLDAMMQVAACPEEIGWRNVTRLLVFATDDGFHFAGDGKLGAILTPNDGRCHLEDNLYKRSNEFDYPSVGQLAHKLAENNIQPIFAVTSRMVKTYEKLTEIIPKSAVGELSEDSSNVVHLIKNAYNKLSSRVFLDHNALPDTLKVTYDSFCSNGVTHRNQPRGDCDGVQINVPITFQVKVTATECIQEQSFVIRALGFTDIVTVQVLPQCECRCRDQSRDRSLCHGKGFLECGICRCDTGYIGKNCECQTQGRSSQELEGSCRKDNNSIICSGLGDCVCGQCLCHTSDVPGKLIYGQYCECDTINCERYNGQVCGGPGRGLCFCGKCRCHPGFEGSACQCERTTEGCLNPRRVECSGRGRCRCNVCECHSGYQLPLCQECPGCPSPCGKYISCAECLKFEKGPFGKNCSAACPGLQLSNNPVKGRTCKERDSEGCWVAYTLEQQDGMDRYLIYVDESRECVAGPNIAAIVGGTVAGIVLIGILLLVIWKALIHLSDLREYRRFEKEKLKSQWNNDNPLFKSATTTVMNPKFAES

Compound | IC50 (RAW264.7 [1]) [µg/mL] | IC50 (RAW264.7 [2]) [µg/mL] | Ratio [3] | selectivity ratio [4] | selectivity ratio [5] | IC50 (Leishmania donovani) [µg/mL] | IC90 (Leishmania donovani) [µg/mL] | inhibition at 2 µM (HeLa [6]) [%] | IC50 (CHO) [µg/mL] | IC50 (KB) [µg/mL] | IC50 (SK-MEL) [µg/mL] | IC50 (BT-549) [µg/mL] | Activity (HeLa [8]) | Activity [10] | Ratio [11] | IC50 (Plasmodium falciparum [14]) [µg/mL] | Activity [16] | IC50 (Plasmodium falciparum [17]) [µg/mL] | IC50 (Vero) [µg/mL] | Activity (HeLa [18]) [%] | also measured
N.S=C(S)N1CCCC1 [PYRROLIDINE DITHIOCARBAMIC ACID, AMMONIUM SALT] | 21 | < 0.4 | <0.02 |  |  |  |  |  |  |  |  |  |  |  |  |  |  |  |  |  | 
C[C@@H]1C[C@H]2[C@@H]3CCC4=CC(=O)C=C[C@]4(C)[C@@]3(F)[C@@H](O)C[C@]2(C)[C@@]1(O)C(=O)CO [DEXAMETHASONE] | 36 (≈ 91.7 µM) | > 25 | 0.69 |  |  |  |  |  |  |  |  |  |  |  |  |  |  |  |  |  | 
CC[C@@H](C)C(=O)O[C@H]1C(=O)O[C@@H]2C[C@H]3C(C)=CC(=O)[C@@H](O)[C@]3(C)[C@H]3[C@@H](O)[C@H](O)[C@]4(C)OC[C@]32[C@@H]14 [SIMALIKALACTONE D] | 0.76 (≈ 1.59 µM) | 0.08 (≈ 0.167 µM) |  | 613 | 750 | 0.035 (≈ 0.0731 µM) | 0.2 (≈ 0.418 µM) | 98.5 | 0.032 (≈ 0.0669 µM) | 1 (≈ 2.09 µM) | 0.28 (≈ 0.585 µM) | 0.3 (≈ 0.627 µM) | Active | 0.09 | 2.5 | 0.00367 (≈ 0.00767 µM) | 0.05 | 0.003 (≈ 0.00627 µM) | 2.3 (≈ 4.81 µM) | 1.5 | Activity [7]: 0.25; Activity [9]: 0.17; IC50 [12]: > 52.2 µM; Activity (HeLa [13]): Active; IC50 (HL-60): 0.025 µg/mL (≈ 0.0522 µM); MIC [15]: 0.01 µg/mL (≈ 0.0209 µM); IC50 (SK-OV-3): 0.3 µg/mL (≈ 0.627 µM)
CC[C@@H](C)C(=O)O[C@H]1C(=O)O[C@@H]2C[C@H]3C(C)=C[C@H](O)[C@@H](O)[C@]3(C)[C@H]3[C@@H](O)[C@@H](O)[C@]4(C)OC[C@]32[C@@H]14 | 6.5 (≈ 13.5 µM) | 4.2 (≈ 8.74 µM) | 0.6 | 1180 | 3060 | 25 (≈ 52 µM) | > 50 | 96.5 | 2.5 (≈ 5.2 µM) | 1.9 (≈ 3.95 µM) | 1.9 (≈ 3.95 µM) | 1.7 (≈ 3.54 µM) |  | 0.57 | 2.7 | 0.00853 (≈ 0.0178 µM) | 0.35 | 0.00327 (≈ 0.0068 µM) | 10 (≈ 20.8 µM) | 3.5 | IC50 [12]: > 52 µM; Activity (HeLa [19]): Active; Activity [20]: 0.05; IC50 (HL-60): 0.7 µg/mL (≈ 1.46 µM); MIC [15]: 0.26 µg/mL (≈ 0.541 µM); IC50 (SK-OV-3): 0.8 µg/mL (≈ 1.66 µM); Activity [21]: 0.09
CC[C@@H](C)C(=O)O[C@H]1C(=O)O[C@@H]2C[C@H]3C(C)=C[C@H](OC(C)=O)[C@@H](OC(C)=O)[C@]3(C)[C@H]3[C@@H](O)[C@@H](OC(C)=O)[C@]4(C)OC[C@]32[C@@H]14 |  |  |  |  |  | > 50 | > 50 | 0 |  |  |  |  | inactive | 1.14 |  | > 4.76 | 0.87 | > 4.76 | 10 (≈ 16.5 µM) | 100 | Activity (HeLa [19]): inactive; Activity [20]: 1.02; Activity [21]: 1.03
CC[C@@H](C)C(=O)O[C@H]1C(=O)O[C@@H]2C[C@H]3C(C)=CC(=O)[C@@H](O)[C@]3(C)[C@H]3[C@@H](OC(C)=O)[C@H](OC(C)=O)[C@]4(C)OC[C@]32[C@@H]14 | 23 (≈ 40.9 µM) | 24 (≈ 42.7 µM) | 1 | > 14 | > 7.4 | > 50 | > 50 | 0 | 39 (≈ 69.3 µM) | > 10 | > 10 | > 10 | inactive | 0.87 | 1.9 | 1.7 (≈ 3.02 µM) | 1.34 | 3.2 (≈ 5.69 µM) | > 23.8 | 100 | IC50 [12]: > 44.4 µM; Activity (HeLa [19]): inactive; Activity [20]: 0.42; IC50 (HL-60): 40 µg/mL (≈ 71.1 µM); MIC [15]: 20.8 µg/mL (≈ 37 µM); IC50 (SK-OV-3): > 10 µg/mL; Activity [21]: 0.52
